Here are results for 3 compounds from ChEMBL document CHEMBL4387708, “Enhancement of Benzothiazoles as Pteridine Reductase-1 Inhibitors for the Treatment of Trypanosomatidic Infections” (J Med Chem, 2019).

Where only a bound is given, the exact number is not on record here.

Broadly, the IC50 is the concentration at which inhibition is half-maximal. In general, GI50 refers to the concentration giving 50% growth inhibition.

Voltage-gated inwardly rectifying potassium channel KCNH2, sequence (Q12809 whole entry): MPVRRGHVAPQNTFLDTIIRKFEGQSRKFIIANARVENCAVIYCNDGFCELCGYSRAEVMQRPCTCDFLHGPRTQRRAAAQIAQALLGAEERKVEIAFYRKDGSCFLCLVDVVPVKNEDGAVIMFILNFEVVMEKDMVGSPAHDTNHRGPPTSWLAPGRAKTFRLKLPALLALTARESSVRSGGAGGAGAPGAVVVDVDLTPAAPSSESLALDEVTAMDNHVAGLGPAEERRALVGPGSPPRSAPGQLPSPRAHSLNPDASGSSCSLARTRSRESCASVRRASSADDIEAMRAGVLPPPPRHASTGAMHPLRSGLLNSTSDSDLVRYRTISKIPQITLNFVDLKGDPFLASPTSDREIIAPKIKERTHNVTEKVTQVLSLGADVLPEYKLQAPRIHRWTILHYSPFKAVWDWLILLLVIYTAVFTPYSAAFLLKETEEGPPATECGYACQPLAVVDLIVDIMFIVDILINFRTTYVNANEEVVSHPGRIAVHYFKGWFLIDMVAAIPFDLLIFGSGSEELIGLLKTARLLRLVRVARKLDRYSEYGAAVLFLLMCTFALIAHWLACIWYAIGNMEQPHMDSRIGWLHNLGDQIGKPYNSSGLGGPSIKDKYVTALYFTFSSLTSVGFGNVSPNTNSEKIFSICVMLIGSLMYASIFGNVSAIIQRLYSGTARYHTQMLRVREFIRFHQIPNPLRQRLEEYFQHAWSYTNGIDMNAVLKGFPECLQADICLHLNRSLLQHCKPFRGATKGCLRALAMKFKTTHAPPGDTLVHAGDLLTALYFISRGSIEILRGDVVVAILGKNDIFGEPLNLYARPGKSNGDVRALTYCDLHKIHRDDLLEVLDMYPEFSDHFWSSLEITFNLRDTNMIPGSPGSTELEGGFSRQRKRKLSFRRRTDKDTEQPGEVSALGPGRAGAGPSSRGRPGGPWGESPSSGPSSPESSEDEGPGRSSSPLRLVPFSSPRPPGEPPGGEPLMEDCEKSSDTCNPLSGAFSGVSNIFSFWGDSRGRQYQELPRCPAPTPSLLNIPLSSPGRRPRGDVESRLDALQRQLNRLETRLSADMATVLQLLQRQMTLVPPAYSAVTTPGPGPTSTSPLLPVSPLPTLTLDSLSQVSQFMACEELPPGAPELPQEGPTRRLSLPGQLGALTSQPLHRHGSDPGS

One data set concerns Trypanosoma cruzi. The data set is described as follows: Growth inhibition of trypomastigote form of Trypanosoma cruzi Y infected in human U2OS cells at 50 uM measured after 72 hrs by DRAQ5 DNA dye based confocal microscopic analysis relative to control. It is filed as organism-based. The conditions noted are these: Trypanosoma cruzi, Y, U2OS, read-out: GI.
With `COC(=O)C1CCN(C(=O)c2ccc(COc3ccc4nc(N)sc4c3)cc2)CC1`, the inhibition at 50 µM was determined as 27%.

In the case of `Nc1nc2c(O)cc(C(=O)NCc3ccccc3)cc2s1`, the inhibition at 50 µM came to 28.8%.

Staying with this data set, now noted: trypanosoma cruzi, 50 µM.
Take `COC(=O)c1ccc(CNC(=O)c2ccc3nc(N)sc3c2)cc1`: the “growth inhibition (GI)” value is reported as “Non-Toxic”.

The next data set concerns Leishmania infantum. The data set is described as follows: Growth inhibition of luciferase expressing Leishmania infantum axenic amastigotes infected in human THP1 cells at 10 uM measured after 72 hrs by steady-glo luminescence assay relative to control. It is filed as organism-based. The note with it: Leishmania infantum, THP-1, 72 h; read-out: GI.
`Nc1nc2c(O)cc(C(=O)NCc3ccccc3)cc2s1`: the inhibition at 10 µM came to 11%.

The same data set, now with this note: leishmania infantum, 72 h, 10 µM.
As to `COC(=O)c1ccc(CNC(=O)c2ccc3nc(N)sc3c2)cc1`, the “growth inhibition (GI)” value is “Non-Toxic”.

Regarding `COC(=O)C1CCN(C(=O)c2ccc(COc3ccc4nc(N)sc4c3)cc2)CC1`, the “growth inhibition (GI)” value is “Non-Toxic”.

The next data set deals with T1, Pteridine reductase 1 (Leishmania major, UniProt Q01782).
T1 sequence (Q01782 whole entry): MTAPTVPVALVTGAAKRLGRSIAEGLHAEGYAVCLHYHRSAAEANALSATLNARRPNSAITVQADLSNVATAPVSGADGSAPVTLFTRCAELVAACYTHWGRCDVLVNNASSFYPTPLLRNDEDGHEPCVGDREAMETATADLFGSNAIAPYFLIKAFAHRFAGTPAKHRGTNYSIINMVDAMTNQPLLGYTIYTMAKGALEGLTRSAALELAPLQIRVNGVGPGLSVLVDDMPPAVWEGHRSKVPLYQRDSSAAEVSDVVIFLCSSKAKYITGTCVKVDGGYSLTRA
The data set is described as follows: Inhibition of Leishmania major pteridine reductase 1 using di-hydrobiopterine as substrate in presence of NADPH. The conditions noted are these: read-out: IC50. In outline: (§1)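 Photometric PTR1 assay with NADPH and dihydrobiopterin substrate. H₄B formation is coupled non-enzymatically to cytochrome c reduction, read as signal increase at 550 nm.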
For the compound `COC(=O)c1ccc(CNC(=O)c2ccc3nc(N)sc3c2)cc1`, the IC50 was 36 µM.

Take `COC(=O)C1CCN(C(=O)c2ccc(COc3ccc4nc(N)sc4c3)cc2)CC1`: the IC50 was found to be 31.9 µM.

Take `Nc1nc2c(O)cc(C(=O)NCc3ccccc3)cc2s1`: the IC50 was 2.48 µM.

Molecular target in the next data set: not listed separately
Put plainly: Inhibition of N-terminal His-tagged Trypanosoma brucei pteridine reductase 1 using di-hydrobiopterine as substrate measured at 1 min interval for 50 mins in presence of NADPH.
Conditions: not given
In outline:
as §1
Regarding `COC(=O)c1ccc(CNC(=O)c2ccc3nc(N)sc3c2)cc1`, the IC50 amounted to 16.5 µM.

For `COC(=O)C1CCN(C(=O)c2ccc(COc3ccc4nc(N)sc4c3)cc2)CC1`, the IC50 is 3.3 µM.

A further data set deals with Trypanosoma brucei. Put plainly: Inhibition of N-terminal His-tagged Trypanosoma brucei pteridine reductase 1 at 50 uM using di-hydrobiopterine as substrate measured at 1 min interval for 50 mins in presence of NADPH relative to control.
Conditions: not given
In a few lines:
as §1
Regarding `COC(=O)c1ccc(CNC(=O)c2ccc3nc(N)sc3c2)cc1`, the inhibition is greater than 60%.

In the case of `COC(=O)C1CCN(C(=O)c2ccc(COc3ccc4nc(N)sc4c3)cc2)CC1`, the inhibition is greater than 60%.

For `Nc1nc2c(O)cc(C(=O)NCc3ccccc3)cc2s1`, the inhibition is 47.8%.

For another data set, the target named is T2, Pteridine reductase 1 (Leishmania major) (UniProt Q01782).
T2 sequence (whole entry): T1 sequence (Q01782 whole entry)
The data set is described as follows: Inhibition of Leishmania major pteridine reductase 1 at 50 uM using di-hydrobiopterine as substrate in presence of NADPH relative to control.
Conditions: not given
In outline: as §1
Turning to `COC(=O)c1ccc(CNC(=O)c2ccc3nc(N)sc3c2)cc1`, the inhibition is greater than 60%.

As to `COC(=O)C1CCN(C(=O)c2ccc(COc3ccc4nc(N)sc4c3)cc2)CC1`, the inhibition is greater than 60%.

`Nc1nc2c(O)cc(C(=O)NCc3ccccc3)cc2s1`: the inhibition was greater than 60%.

The subject of a further data set is Trypanosoma brucei. Put plainly: Growth inhibition of Trypanosoma brucei bloodstream forms at 10 uM measured after 72 hrs by resazurin-based fluorescence assay relative to control. The conditions noted are these: Trypanosoma brucei, read-out: GI. Type of data set: organism-based. (In general: Alamar Blue is a resazurin reagent that responds to reducing activity.)
For `COC(=O)c1ccc(CNC(=O)c2ccc3nc(N)sc3c2)cc1`, the inhibition at 10 µM was 16%.

Regarding `COC(=O)C1CCN(C(=O)c2ccc(COc3ccc4nc(N)sc4c3)cc2)CC1`, the inhibition at 10 µM worked out at 52%.

Take `Nc1nc2c(O)cc(C(=O)NCc3ccccc3)cc2s1`: the inhibition at 10 µM turned out to be 15%.

Another data set addresses Voltage-gated inwardly rectifying potassium channel KCNH2 (Homo sapiens, UniProt Q12809). The data set is described as follows: Displacement of Tracer Red from human ERG by fluorescence polarization assay.
Conditions: not given
For the compound `COC(=O)c1ccc(CNC(=O)c2ccc3nc(N)sc3c2)cc1`, the IC50 is greater than 25 µM.

In the case of `COC(=O)C1CCN(C(=O)c2ccc(COc3ccc4nc(N)sc4c3)cc2)CC1`, the IC50 was greater than 25 µM.

In turn, `Nc1nc2c(O)cc(C(=O)NCc3ccccc3)cc2s1` came in with a concentration for half-maximal inhibition (IC50) greater than 25 µM.

In a further data set the target is T3, Cytochrome P450 1A2 (Homo sapiens, UniProt P05177).
T3 sequence (P05177 whole entry): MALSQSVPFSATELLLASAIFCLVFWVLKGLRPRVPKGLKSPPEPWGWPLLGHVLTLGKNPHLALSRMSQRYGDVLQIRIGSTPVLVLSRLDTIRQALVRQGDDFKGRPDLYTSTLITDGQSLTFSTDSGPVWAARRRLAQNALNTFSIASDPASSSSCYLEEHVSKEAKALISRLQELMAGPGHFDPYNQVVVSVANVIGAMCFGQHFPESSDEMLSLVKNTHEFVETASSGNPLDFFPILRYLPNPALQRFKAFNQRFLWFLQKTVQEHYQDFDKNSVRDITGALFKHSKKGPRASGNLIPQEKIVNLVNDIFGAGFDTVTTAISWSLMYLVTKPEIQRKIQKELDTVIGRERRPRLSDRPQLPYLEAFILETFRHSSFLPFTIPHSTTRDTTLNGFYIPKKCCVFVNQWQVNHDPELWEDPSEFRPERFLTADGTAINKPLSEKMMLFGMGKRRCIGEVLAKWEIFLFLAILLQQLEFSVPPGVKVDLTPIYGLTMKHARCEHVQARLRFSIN
Put plainly: Inhibition of human CYP1A2 expressed in baculovirus infected insect cells using beetle D-luciferin as substrate preincubated for 30 mins followed by NADPH addition and measured after 30 mins by CYP450-Glo assay.
Conditions: not given
`COC(=O)c1ccc(CNC(=O)c2ccc3nc(N)sc3c2)cc1` gave an IC50 greater than 25 µM.

On to `COC(=O)C1CCN(C(=O)c2ccc(COc3ccc4nc(N)sc4c3)cc2)CC1`, for which the IC50 is greater than 25 µM.

`Nc1nc2c(O)cc(C(=O)NCc3ccccc3)cc2s1` displayed an IC50 greater than 25 µM.

For another data set, the target named is Cytochrome P450 2C9 (Homo sapiens, UniProt P11712). The data set is described as follows: Inhibition of human CYP2C9 expressed in baculovirus infected insect cells using beetle D-luciferin as substrate preincubated for 30 mins followed by NADPH addition and measured after 30 mins by CYP450-Glo assay.
Cytochrome P450 2C9, sequence (P11712 whole entry): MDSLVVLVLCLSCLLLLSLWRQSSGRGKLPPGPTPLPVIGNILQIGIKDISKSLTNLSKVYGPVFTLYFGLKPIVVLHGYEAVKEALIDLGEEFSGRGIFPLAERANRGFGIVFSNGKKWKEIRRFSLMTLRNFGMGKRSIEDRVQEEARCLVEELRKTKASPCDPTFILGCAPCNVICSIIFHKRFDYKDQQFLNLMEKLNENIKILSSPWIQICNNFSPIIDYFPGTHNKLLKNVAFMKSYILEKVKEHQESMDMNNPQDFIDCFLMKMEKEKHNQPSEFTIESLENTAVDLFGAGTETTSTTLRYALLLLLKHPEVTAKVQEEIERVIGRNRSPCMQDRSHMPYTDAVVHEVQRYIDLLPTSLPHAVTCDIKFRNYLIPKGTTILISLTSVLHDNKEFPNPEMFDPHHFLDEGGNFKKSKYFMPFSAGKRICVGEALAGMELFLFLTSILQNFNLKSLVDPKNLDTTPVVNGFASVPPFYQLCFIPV
Conditions: not given
Turning to `COC(=O)c1ccc(CNC(=O)c2ccc3nc(N)sc3c2)cc1`, the IC50 lay within 10 to 25 µM.

`Nc1nc2c(O)cc(C(=O)NCc3ccccc3)cc2s1` showed an IC50 greater than 25 µM.

The next data set deals with Cytochrome P450 2C19 (Homo sapiens, UniProt P33261). The data set is described as follows: Inhibition of human CYP2C19 expressed in baculovirus infected insect cells using beetle D-luciferin as substrate preincubated for 30 mins followed by NADPH addition and measured after 30 mins by CYP450-Glo assay.
Cytochrome P450 2C19, sequence (P33261 whole entry): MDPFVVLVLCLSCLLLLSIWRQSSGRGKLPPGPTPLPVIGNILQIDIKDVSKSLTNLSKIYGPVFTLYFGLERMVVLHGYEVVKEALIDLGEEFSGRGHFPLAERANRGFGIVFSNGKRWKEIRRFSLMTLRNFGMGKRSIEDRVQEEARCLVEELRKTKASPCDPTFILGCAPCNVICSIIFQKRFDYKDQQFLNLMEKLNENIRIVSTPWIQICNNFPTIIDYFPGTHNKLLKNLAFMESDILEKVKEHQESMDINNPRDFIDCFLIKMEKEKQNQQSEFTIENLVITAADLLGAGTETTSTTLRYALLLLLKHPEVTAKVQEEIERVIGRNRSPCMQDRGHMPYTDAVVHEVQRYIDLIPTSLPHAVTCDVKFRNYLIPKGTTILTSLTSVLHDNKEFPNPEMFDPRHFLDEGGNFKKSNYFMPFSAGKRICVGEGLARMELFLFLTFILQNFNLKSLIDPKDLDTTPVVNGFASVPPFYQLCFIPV
Conditions: not given
The compound `COC(=O)c1ccc(CNC(=O)c2ccc3nc(N)sc3c2)cc1` showed an IC50 greater than 25 µM.

Consider `Nc1nc2c(O)cc(C(=O)NCc3ccccc3)cc2s1`, for which the IC50 was in the range of 10 to 25 µM.

For another data set, the target named is Cytochrome P450 2D6 (Homo sapiens, UniProt P10635). The data set is described as follows: Inhibition of human CYP2D6 expressed in baculovirus infected insect cells using beetle D-luciferin as substrate preincubated for 30 mins followed by NADPH addition and measured after 30 mins by CYP450-Glo assay.
Cytochrome P450 2D6, sequence (P10635 whole entry): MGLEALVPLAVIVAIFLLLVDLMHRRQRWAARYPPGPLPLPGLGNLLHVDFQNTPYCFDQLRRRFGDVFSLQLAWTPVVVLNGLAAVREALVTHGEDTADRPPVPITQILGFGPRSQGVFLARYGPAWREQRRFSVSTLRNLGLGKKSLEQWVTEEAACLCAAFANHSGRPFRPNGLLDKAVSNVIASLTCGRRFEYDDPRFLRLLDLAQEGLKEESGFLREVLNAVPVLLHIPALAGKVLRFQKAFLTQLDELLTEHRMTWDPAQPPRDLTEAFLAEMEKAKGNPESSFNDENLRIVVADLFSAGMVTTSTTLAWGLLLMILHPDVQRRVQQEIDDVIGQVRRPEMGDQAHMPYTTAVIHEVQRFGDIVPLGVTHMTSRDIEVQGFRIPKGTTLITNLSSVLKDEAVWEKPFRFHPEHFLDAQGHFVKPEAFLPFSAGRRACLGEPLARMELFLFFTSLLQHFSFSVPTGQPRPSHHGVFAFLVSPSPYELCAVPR
Conditions: not given
For `COC(=O)c1ccc(CNC(=O)c2ccc3nc(N)sc3c2)cc1`, the IC50 was greater than 25 µM.

On to `COC(=O)C1CCN(C(=O)c2ccc(COc3ccc4nc(N)sc4c3)cc2)CC1`, for which the IC50 was greater than 25 µM.

Take `Nc1nc2c(O)cc(C(=O)NCc3ccccc3)cc2s1`: the IC50 was less than 10 µM.

The target in the next data set is Cytochrome P450 3A4 (Homo sapiens, UniProt P08684). The data set is described as follows: Inhibition of human CYP3A4 expressed in baculovirus infected insect cells using beetle D-luciferin as substrate preincubated for 30 mins followed by NADPH addition and measured after 30 mins by CYP450-Glo assay.
Cytochrome P450 3A4, sequence (P08684 whole entry): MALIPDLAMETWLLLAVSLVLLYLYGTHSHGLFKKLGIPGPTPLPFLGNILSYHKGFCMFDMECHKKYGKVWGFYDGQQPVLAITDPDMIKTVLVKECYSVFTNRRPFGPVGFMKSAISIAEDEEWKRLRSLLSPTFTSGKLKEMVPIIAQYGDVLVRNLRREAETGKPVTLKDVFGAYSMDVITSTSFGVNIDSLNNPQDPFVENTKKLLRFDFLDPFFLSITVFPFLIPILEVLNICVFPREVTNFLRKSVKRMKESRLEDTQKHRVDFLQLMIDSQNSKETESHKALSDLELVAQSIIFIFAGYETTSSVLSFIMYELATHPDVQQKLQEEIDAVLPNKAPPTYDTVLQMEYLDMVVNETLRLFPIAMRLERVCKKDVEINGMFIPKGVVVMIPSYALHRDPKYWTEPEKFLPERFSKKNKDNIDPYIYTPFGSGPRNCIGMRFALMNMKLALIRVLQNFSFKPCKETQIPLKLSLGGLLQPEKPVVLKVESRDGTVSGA
Conditions: not given
For `COC(=O)c1ccc(CNC(=O)c2ccc3nc(N)sc3c2)cc1`, the IC50 is greater than 25 µM.

For the compound `COC(=O)C1CCN(C(=O)c2ccc(COc3ccc4nc(N)sc4c3)cc2)CC1`, the IC50 was greater than 25 µM.

Consider `Nc1nc2c(O)cc(C(=O)NCc3ccccc3)cc2s1`, for which the IC50 is less than 10 µM.

System in a further data set: not listed separately
Put plainly: Cytotoxicity against human A549 cells after 48 hrs by Celltiter-glo assay. It is filed as cell-based.
Conditions: not given
(In general: In ATP-based viability assays light output follows the ATP content of the culture.)
On to `COC(=O)c1ccc(CNC(=O)c2ccc3nc(N)sc3c2)cc1`, for which the GI50 at 48 h is greater than 25 µM.

Turning to `COC(=O)C1CCN(C(=O)c2ccc(COc3ccc4nc(N)sc4c3)cc2)CC1`, the GI50 at 48 h is greater than 25 µM.

Take `Nc1nc2c(O)cc(C(=O)NCc3ccccc3)cc2s1`: the GI50 at 48 h is greater than 25 µM.

System in the next data set: not listed separately
The data set is described as follows: Cytotoxicity against human THP1 cells after 72 hrs by MTT assay. Type of data set: cell-based, THP-1. The note with it: read-out: NOAEL.
As for `COC(=O)c1ccc(CNC(=O)c2ccc3nc(N)sc3c2)cc1`, the MNTC at 72 h is greater than 25 µM.

Take `COC(=O)C1CCN(C(=O)c2ccc(COc3ccc4nc(N)sc4c3)cc2)CC1`: the MNTC at 72 h was 10 to 25 µM.

Consider `Nc1nc2c(O)cc(C(=O)NCc3ccccc3)cc2s1`, for which the MNTC at 72 h was greater than 25 µM.

System in another data set: not listed separately
The data set is described as follows: Cytotoxicity against human U2OS cells assessed as reduction in cell number. Type of data set: cell-based.
Conditions: not given
As for `COC(=O)c1ccc(CNC(=O)c2ccc3nc(N)sc3c2)cc1`, the GI50 is greater than 25 µM.

Take `COC(=O)C1CCN(C(=O)c2ccc(COc3ccc4nc(N)sc4c3)cc2)CC1`: the 50% growth inhibitory concentration (GI50) was greater than 25 µM.

Take `Nc1nc2c(O)cc(C(=O)NCc3ccccc3)cc2s1`: the GI50 is greater than 25 µM.

System in a further data set: not listed separately
The data set is described as follows: Mitochondrial toxicity in human 786-O cells measured after 6 hrs by MitoTracker Red chloromethyl-X-rosamine based assay. Type of data set: cell-based, 786-0.
Conditions: not given
On to `COC(=O)c1ccc(CNC(=O)c2ccc3nc(N)sc3c2)cc1`, for which the IC50 at 6 h was greater than 25 µM.

As for `COC(=O)C1CCN(C(=O)c2ccc(COc3ccc4nc(N)sc4c3)cc2)CC1`, the IC50 at 6 h was greater than 25 µM.

In turn, `Nc1nc2c(O)cc(C(=O)NCc3ccccc3)cc2s1` returned an IC50 at 6 h greater than 25 µM.

System in a further data set: not listed separately
Put plainly: Selectivity ratio of IC50 for Leishmania major pteridine reductase 1 to IC50 for N-terminal His-tagged Trypanosoma brucei pteridine reductase 1.
Conditions: not given
With `COC(=O)c1ccc(CNC(=O)c2ccc3nc(N)sc3c2)cc1`, the Ratio IC50 fell in the range of 2 to 100.

As to `Nc1nc2c(O)cc(C(=O)NCc3ccccc3)cc2s1`, the Ratio IC50 is 2 to 100.
